{"source": "ChEMBL document CHEMBL3856209", "about": "“Novel pyrazolopyridine derivatives as potential angiogenesis inhibitors: Synthesis, biological evaluation and transcriptome-based mechanistic analysis” (Eur J Med Chem, 2016)", "key": {"HUVEC [1]": {"test_system": "HUVEC", "experiment": "Effect on ZAK gene expression in serum-starved HUVEC after 24 hrs by microarray analysis relative to control", "type": "functional, Homo sapiens"}, "HUVEC [2]": {"test_system": "HUVEC", "experiment": "Effect on ITGA2 gene expression in serum-starved HUVEC after 24 hrs by microarray analysis relative to control", "type": "functional, Homo sapiens", "outline": "(§1)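 Confluent, serum-starved HUVEC (pooled from 3–5 donors, passage ≤4) treated with 2 μM compound or vehicle with 2.5% FBS for 6 h or 24 h. Total RNA hybridized to Illumina Human-HT12 arrays. Data were background-corrected, vst-transformed and rsn-normalized. Hits called by moderated paired t-test versus DMSO-treated cells, p < 0.05 and log2 fold change >|0.5|.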"}, "HUVEC [3]": {"test_system": "HUVEC", "experiment": "Effect on MAP1B gene expression in serum-starved HUVEC after 24 hrs by microarray analysis relative to control", "type": "functional, Homo sapiens", "outline": "(§2)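 Serum-starved confluent HUVEC (pooled from 3–5 donors, passage ≤4) were treated with 2 μM compound or vehicle in 2.5% FBS for 6 h or 24 h, and total RNA was isolated. Hybridization was on Illumina Human-HT12. Data were processed with bgAdjust, vst and rsn normalization. Changes versus DMSO were called by moderated paired t-test at p < 0.05 and |log2 fold change| > 0.5.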"}, "HUVEC [4]": {"test_system": "HUVEC", "experiment": "Effect on ELMOD1 gene expression in serum-starved HUVEC after 24 hrs by microarray analysis relative to control", "type": "functional, Homo sapiens", "outline": "as §1"}, "HUVEC [5]": {"test_system": "HUVEC", "experiment": "Effect on MYO10 gene expression in serum-starved HUVEC after 6 hrs by microarray analysis relative to control", "type": "functional, Homo sapiens"}, "HUVEC [6]": {"test_system": "HUVEC", "experiment": "Effect on RDH11 gene expression in serum-starved HUVEC after 24 hrs by microarray analysis relative to control", "type": "functional, Homo sapiens"}, "HUVEC [7]": {"test_system": "HUVEC", "experiment": "Effect on TGFBI gene expression in serum-starved HUVEC after 24 hrs by microarray analysis relative to control", "type": "functional, Homo sapiens"}, "HUVEC [8]": {"test_system": "HUVEC", "experiment": "Effect on MYO10 gene expression in serum-starved HUVEC after 24 hrs by microarray analysis relative to control", "type": "functional, Homo sapiens", "outline": "as §2"}, "HUVEC [9]": {"test_system": "HUVEC", "experiment": "Effect on ANGPTL4 gene expression in serum-starved HUVEC after 6 hrs by microarray analysis relative to control", "type": "functional, Homo sapiens", "outline": "(§3)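 Serum-starved confluent HUVEC treated with 2 μM compound or DMSO in 2.5% FBS for 6 h or 24 h; RNA hybridized to Illumina Human-HT12 arrays. Data background-corrected, vst-transformed and rsn-normalized. Differential probes called by moderated paired t-test (limma) at p < 0.05 and log2 fold change >|0.5| vs DMSO.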"}, "HUVEC [10]": {"test_system": "HUVEC", "experiment": "Effect on RACGAP1 gene expression in serum-starved HUVEC after 6 hrs by microarray analysis relative to control", "type": "functional, Homo sapiens"}, "HUVEC [11]": {"test_system": "HUVEC", "experiment": "Effect on CCNA2 gene expression in serum-starved HUVEC after 24 hrs by microarray analysis relative to control", "type": "functional, Homo sapiens", "outline": "(§4)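 Confluent serum-starved HUVEC (primary, pooled from 3–5 donors, passage ≤4) treated with 2 μM compound or DMSO vehicle in 2.5% FBS for 6 h or 24 h. Total RNA hybridized to Illumina Human-HT12 arrays, background-corrected, vst-transformed and rsn-normalized. Differential expression versus DMSO by moderated paired t-test (p < 0.05, |log2 fold change| > 0.5).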"}, "HUVEC [12]": {"test_system": "HUVEC", "experiment": "Effect on TYMP gene expression in serum-starved HUVEC after 6 hrs by microarray analysis relative to control", "type": "functional, Homo sapiens"}, "HUVEC [13]": {"test_system": "HUVEC", "experiment": "Effect on KIF4A gene expression in serum-starved HUVEC after 6 hrs by microarray analysis relative to control", "type": "functional, Homo sapiens"}, "HUVEC [14]": {"test_system": "HUVEC", "experiment": "Effect on UHRF1 gene expression in serum-starved HUVEC after 6 hrs by microarray analysis relative to control", "type": "functional, Homo sapiens"}, "HUVEC [15]": {"test_system": "HUVEC", "experiment": "Effect on AIF1 gene expression in serum-starved HUVEC after 24 hrs by microarray analysis relative to control", "type": "functional, Homo sapiens", "outline": "as §3"}, "HUVEC [16]": {"test_system": "HUVEC", "experiment": "Effect on COL8A1 gene expression in serum-starved HUVEC after 6 hrs by microarray analysis relative to control", "type": "functional, Homo sapiens", "outline": "as §1"}, "[17]": {"experiment": "Upregulation of MSMO1 gene expression in serum-starved HUVEC at 2 uM after 24 hrs by qRT-PCR analysis", "type": "functional, cell-based", "settings": "Homo sapiens"}, "HUVEC [18]": {"test_system": "HUVEC", "experiment": "Effect on FABP4 gene expression in serum-starved HUVEC after 6 hrs by microarray analysis relative to control", "type": "functional, Homo sapiens", "outline": "as §4"}, "HUVEC [19]": {"test_system": "HUVEC", "experiment": "Effect on SCD gene expression in serum-starved HUVEC after 24 hrs by microarray analysis relative to control", "type": "functional, Homo sapiens"}, "HUVEC [20]": {"test_system": "HUVEC", "experiment": "Effect on ACACA gene expression in serum-starved HUVEC after 6 hrs by microarray analysis relative to control", "type": "functional, Homo sapiens", "outline": "as §3"}, "HUVEC [21]": {"test_system": "HUVEC", "experiment": "Effect on HLA-DMA gene expression in serum-starved HUVEC after 24 hrs by microarray analysis relative to control", "type": "functional, Homo sapiens"}, "HUVEC [22]": {"test_system": "HUVEC", "experiment": "Effect on KRT18P55 gene expression in serum-starved HUVEC after 6 hrs by microarray analysis relative to control", "type": "functional, Homo sapiens", "outline": "as §2"}, "HUVEC [23]": {"test_system": "HUVEC", "experiment": "Effect on MVD gene expression in serum-starved HUVEC after 24 hrs by microarray analysis relative to control", "type": "functional, Homo sapiens", "outline": "as §2"}, "HUVEC [24]": {"test_system": "HUVEC", "experiment": "Effect on LPIN1 gene expression in serum-starved HUVEC after 6 hrs by microarray analysis relative to control", "type": "functional, Homo sapiens"}, "HUVEC [25]": {"test_system": "HUVEC", "experiment": "Effect on LDLR gene expression in serum-starved HUVEC after 6 hrs by microarray analysis relative to control", "type": "functional, Homo sapiens", "outline": "as §2"}, "HUVEC [26]": {"test_system": "HUVEC", "experiment": "Effect on CYP4X1 gene expression in serum-starved HUVEC after 6 hrs by microarray analysis relative to control", "type": "functional, Homo sapiens", "outline": "as §1"}, "HUVEC [27]": {"test_system": "HUVEC", "experiment": "Effect on SMC4 gene expression in serum-starved HUVEC after 6 hrs by microarray analysis relative to control", "type": "functional, Homo sapiens"}, "HUVEC [28]": {"test_system": "HUVEC", "experiment": "Effect on HLA-DRB4 gene expression in serum-starved HUVEC after 6 hrs by microarray analysis relative to control", "type": "functional, Homo sapiens", "outline": "as §1"}, "HUVEC [29]": {"test_system": "HUVEC", "experiment": "Effect on ANGPT2 gene expression in serum-starved HUVEC after 24 hrs by microarray analysis relative to control", "type": "functional, Homo sapiens", "outline": "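Serum-starved confluent HUVEC (primary, pooled from 3–5 donors, passage ≤4) treated with 2 μM test compound or DMSO vehicle (working dilutions ≤0.1% v/v) in presence of 2.5% FBS for 6 h or 24 h; total RNA hybridized to Illumina Human-HT12 arrays; background correction, vst, rsn normalization; moderated paired t-test versus DMSO, thresholds p < 0.05 and log2 fold change >|0.5|.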"}, "HUVEC [30]": {"test_system": "HUVEC", "experiment": "Effect on SULF1 gene expression in serum-starved HUVEC after 6 hrs by microarray analysis relative to control", "type": "functional, Homo sapiens"}, "[31]": {"experiment": "Downregulation of CCNB2 gene expression in serum-starved HUVEC at 2 uM after 24 hrs by qRT-PCR analysis", "type": "functional, cell-based", "settings": "Homo sapiens", "outline": "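Serum-starved confluent HUVEC treated with 2 μM compound or vehicle in 2.5% FBS for 24 h. Total RNA isolated and qRT-PCR run in triplicate (95 °C 5 min; 40 cycles of 95 °C 5 s, 58 °C 20 s, 72 °C 5 s), normalized to RPS18S. Fold change vs control, n = 3.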"}, "HUVEC [32]": {"test_system": "HUVEC", "experiment": "Effect on TRIP13 gene expression in serum-starved HUVEC after 6 hrs by microarray analysis relative to control", "type": "functional, Homo sapiens"}, "HUVEC [33]": {"test_system": "HUVEC", "experiment": "Effect on HINT3 gene expression in serum-starved HUVEC after 6 hrs by microarray analysis relative to control", "type": "functional, Homo sapiens", "outline": "as §1"}, "HUVEC [34]": {"test_system": "HUVEC", "experiment": "Effect on HINT3 gene expression in serum-starved HUVEC after 24 hrs by microarray analysis relative to control", "type": "functional, Homo sapiens", "outline": "as §1"}, "HUVEC [35]": {"test_system": "HUVEC", "experiment": "Effect on RETSAT gene expression in serum-starved HUVEC after 24 hrs by microarray analysis relative to control", "type": "functional, Homo sapiens"}}, "note": "The source made the active and inactive calls.", "data": [{"smiles": "COc1ccc(Cn2nc(-c3ccccc3)c3cc(Cl)nc(N4CCNCC4)c32)cc1", "values": [{"measurement": "log2FC", "setting": "HUVEC [1]", "value": 0.0198}, {"measurement": "log2FC", "setting": "HUVEC [2]", "value": -0.0226}, {"measurement": "log2FC", "setting": "HUVEC [3]", "value": -0.053}, {"measurement": "log2FC", "setting": "HUVEC [4]", "value": -0.514}]}, {"smiles": "COc1ccc(Cn2nc(-c3ccccc3)c3cc(Nc4ccc(N5CCN(C)CC5)cc4)nc(N4CCN(C)CC4)c32)cc1", "values": [{"measurement": "fold change (FC)", "setting": "HUVEC [5]", "value": -0.0407}, {"measurement": "log2FC", "setting": "HUVEC [6]", "value": 0.6682}, {"measurement": "log2FC", "setting": "HUVEC [7]", "value": -0.9058}, {"measurement": "log2FC", "setting": "HUVEC [8]", "value": 0.507}, {"measurement": "log2FC", "setting": "HUVEC [9]", "value": -0.3836}, {"measurement": "log2FC", "setting": "HUVEC [10]", "value": -0.171}, {"measurement": "fold change (FC)", "setting": "HUVEC [11]", "value": -0.7529}, {"measurement": "log2FC", "setting": "HUVEC [12]", "value": 0.5089}, {"measurement": "fold change (FC)", "setting": "HUVEC [13]", "value": 0.0285}, {"measurement": "fold change (FC)", "setting": "HUVEC [14]", "value": 0.012}, {"measurement": "log2FC", "setting": "HUVEC [15]", "value": -0.7905}, {"measurement": "fold change (FC)", "setting": "HUVEC [16]", "value": 0.2137}, {"measurement": "Activity", "setting": "[17]", "value": "Active"}, {"measurement": "fold change (FC)", "setting": "HUVEC [18]", "value": 0.3036}, {"measurement": "log2FC", "setting": "HUVEC [19]", "value": 1.4341}, {"measurement": "fold change (FC)", "setting": "HUVEC [20]", "value": 0.1305}, {"measurement": "fold change (FC)", "setting": "HUVEC [21]", "value": -0.8514}, {"measurement": "log2FC", "setting": "HUVEC [22]", "value": -0.0175}, {"measurement": "log2FC", "setting": "HUVEC [23]", "value": 1.3802}, {"measurement": "fold change (FC)", "setting": "HUVEC [24]", "value": 0.2925}, {"measurement": "fold change (FC)", "setting": "HUVEC [25]", "value": 0.9404}, {"measurement": "fold change (FC)", "setting": "HUVEC [26]", "value": 0.4504}, {"measurement": "fold change (FC)", "setting": "HUVEC [27]", "value": 0.0208}, {"measurement": "fold change (FC)", "setting": "HUVEC [28]", "value": 0.3506}, {"measurement": "fold change (FC)", "setting": "HUVEC [29]", "value": 0.5736}, {"measurement": "log2FC", "setting": "HUVEC [30]", "value": 0.5151}, {"measurement": "Activity", "setting": "[31]", "value": "Active"}, {"measurement": "log2FC", "setting": "HUVEC [32]", "value": -0.1432}]}, {"smiles": "COc1ccc(Cn2nc(-c3ccccc3)c3cc(Nc4ccc(N5CCN(C)CC5)cc4)nc(N4CCNCC4)c32)cc1", "values": [{"measurement": "log2FC", "setting": "HUVEC [33]", "value": -0.0444}, {"measurement": "log2FC", "setting": "HUVEC [34]", "value": 0.6699}, {"measurement": "log2FC", "setting": "HUVEC [35]", "value": -0.5409}]}]}
